For data set [1], the system named is Leishmania donovani. Kind of data set: Antileishmanial activity against Leishmania donovani MHOM/IN/1983/AG83 amastigotes by Giemsa staining. The format is functional, organism-based. In short, it runs like this:
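Peritoneal macrophages from thioglycolate-elicited exudate (~2×10^6/ml), adhered overnight on coverslips in RPMI-1640 + 10% FBS at 37 °C, 5% CO2. Infected 6 h with stationary-phase AG83 promastigotes (2×10^7/ml), washed, then exposed 24 h to 0.5, 1, 3, 5, 10 compound. Methanol-fixed, Giemsa-stained; amastigotes per 200 macrophages counted against untreated controls.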

Data set [2] has as its system Leishmania donovani. Kind of data set: Antileishmanial activity against Leishmania donovani MHOM/IN/1983/AG83 promastigotes infected BALB/c mouse assessed as spleen weight at 12.5 mg/kg, ip administered two times per week for 4 weeks. As to conditions: route intraperitoneal. The format is functional. The procedure, abridged: (§1)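 BALB/c mice (4-6 weeks) were infected iv with 2 × 10^7 freshly transformed promastigotes. One month later, groups were dosed ip in 0.2% Tween 80 in PBS (0.02 M), twice weekly for one month (8 doses); controls got vehicle only. Mice were killed one month post-treatment and spleen and liver were weighed. Parasite load came from Giemsa impression smears as organ weight (mg) × amastigotes per cell nucleus × 2 × 10^5. Values are mean ± S.E. of 5 mice; unpaired t-test.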

Data set [3] deals with Leishmania donovani. Put plainly: Antileishmanial activity against Leishmania donovani MHOM/IN/1983/AG83 promastigotes after 4 hrs by MTT assay. The format is functional, organism-based. Conditions: MHOM/IN/1983/AG83, 4 h. In short, it runs like this: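 AG83 promastigotes kept at 22 °C in M199 + 10% FBS. Log-phase cells (2×10^6/ml) exposed 2 h at 22 °C to 1, 3, 5, 7, 10, 15 compound; DMSO at 0.1% final. Cells washed with PBS, incubated 4 h at 22 °C with MTT (2 mg/ml). Formazan dissolved in DMSO and read at 570 nm; % lysis computed, IC50 by linear regression.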
In general terms: Tetrazolium dyes change colour on reduction, which living cells bring about.

In data set [4] the test system is Leishmania donovani. Put plainly: Antileishmanial activity against Leishmania donovani MHOM/IN/1983/AG83 promastigotes infected ip dosed BALB/c mouse assessed as reduction in liver parasite burden administered two times per week for 4 weeks relative to control. The format is functional. Also on record: scale not given: the % may be the effect or the level left. In short, it runs like this: as §1

The test system of data set [5] is Leishmania donovani. Put plainly: Antileishmanial activity against Leishmania donovani MHOM/IN/1983/AG83 promastigotes infected BALB/c mouse assessed as liver weight at 12.5 mg/kg, ip administered two times per week for 4 weeks. The data set is classed as functional. Conditions: route intraperitoneal. In short, it runs like this:
as §1

The test system of data set [6] is Leishmania donovani. Put plainly: Antileishmanial activity against Leishmania donovani MHOM/IN/1983/AG83 promastigotes infected ip dosed BALB/c mouse assessed as reduction in spleen parasite burden administered two times per week for 4 weeks relative to control. The format is functional. Also on record: scale not given: the % may be the effect or the level left. In short, it runs like this: as §1

The nature of data set [7]: Toxicity against golden Syrian hamster peritoneal macrophages. The format is cell-based, Mesocricetus auratus. As to conditions: macrophage.

Values after ≈ are worked out from the molar mass of the structure shown.

As usually defined, the IC50 is the concentration at which inhibition is half-maximal. With `Cc1ccc2cccc(OCCCCOc3cccc4ccc(C)nc34)c2n1`, the IC50 is 2.7 µg/mL (≈ 7.25 µM) with Leishmania donovani [1] and 3.2 µg/mL (≈ 8.59 µM) in the data set with Leishmania donovani [3]. In addition, the Activity in the data set with Leishmania donovani [2] was 190 mg; in the data set on Leishmania donovani [4] it was 78%; with Leishmania donovani [5] it was 1125 mg; with Leishmania donovani [6], 73.5%; in data set [7] it was more than 90 µg/mL.

For `c1cnc2c(OCOc3cccc4cccnc34)cccc2c1`, the IC50 in the data set with Leishmania donovani [1] is 2.3 µg/mL (≈ 7.61 µM); in the data set with Leishmania donovani [3] it was 2.4 µg/mL (≈ 7.94 µM). The Activity in the data set on Leishmania donovani [2] was 110 mg; in the data set on Leishmania donovani [4], 92%; with Leishmania donovani [5], 980 mg; in the data set on Leishmania donovani [6], 89%; in data set [7], more than 85 µg/mL.

With `C[C@@H]1[C@H](O)[C@@H](C)/C=C/C=C/C=C/C=C/C=C/C=C/C=C/[C@H](O[C@@H]2O[C@H](C)[C@@H](O)[C@H](N)[C@@H]2O)C[C@@H]2O[C@](O)(C[C@@H](O)C[C@@H](O)[C@H](O)CC[C@@H](O)C[C@@H](O)CC(=O)O[C@H]1C)C[C@H](O)[C@H]2C(=O)O` [AMPHOTERICIN B], the IC50 was 0.1 µg/mL (≈ 0.108 µM) in the data set on Leishmania donovani [1] and 0.16 µg/mL (≈ 0.173 µM) in the data set with Leishmania donovani [3]. The Activity in data set [7] is more than 4 µg/mL.

`N=C(N)c1ccc(OCCCCCOc2ccc(C(=N)N)cc2)cc1` [PENTAMIDINE]: the figures for the IC50 in the data set on Leishmania donovani [1] and in the data set on Leishmania donovani [3] were 2.8 µg/mL (≈ 8.22 µM) and 2.1 µg/mL (≈ 6.17 µM), respectively. The Activity in data set [7] is more than 90 µg/mL.

For `Cc1ccc2cccc(OCCCOc3cccc4ccc(C)nc34)c2n1`, the IC50 in the data set on Leishmania donovani [1] is 10 µg/mL (≈ 27.9 µM); with Leishmania donovani [3] it was 13.5 µg/mL (≈ 37.7 µM). The same compound displayed an Activity in data set [7] of more than 200 µg/mL.

Turning to `Cc1ccc2cccc(OCCCCCOc3cccc4ccc(C)nc34)c2n1`, the IC50 in the data set on Leishmania donovani [1] is 2.4 µg/mL (≈ 6.21 µM); with Leishmania donovani [3] it was 2.8 µg/mL (≈ 7.24 µM). Moreover, the Activity in the data set on Leishmania donovani [2] is 135 mg; with Leishmania donovani [4], 88.5%; in the data set with Leishmania donovani [5], 1020 mg; in the data set on Leishmania donovani [6], 82%; in data set [7], more than 85 µg/mL.

For `Cc1ccc2cccc(OCOc3cccc4ccc(C)nc34)c2n1`, the results for the IC50 in the data set with Leishmania donovani [1] and with Leishmania donovani [3] were 2.9 µg/mL (≈ 8.78 µM) and 3.4 µg/mL (≈ 10.3 µM), respectively. In addition, the Activity was 232 mg in the data set on Leishmania donovani [2], 1205 mg with Leishmania donovani [5] and more than 100 µg/mL in data set [7].

Turning to `O=c1ccc2cccc3c2n1CCO3` [OXAZINOQUINOLONE], the IC50 in the data set on Leishmania donovani [1] came to 14 µg/mL (≈ 74.8 µM); in the data set with Leishmania donovani [3], 16.5 µg/mL (≈ 88.1 µM). In data set [7], this compound returned an Activity of more than 220 µg/mL.

Values taken from ChEMBL document CHEMBL1153864, “Phase transfer catalyzed synthesis of bis-quinolines: antileishmanial activity in experimental visceral leishmaniasis and in vitro antibacterial evaluation” (Eur J Med Chem, 2009).
